Assay outcomes from PubChem.
NF-kB neuron act – NF-kB expression increase, human neuronal cells. 1.6% of 190,000 active. NF-kB reporter expression; hits give high values. fold change at 12.5 µM; in the data active means fold change above about 3.3
STAT1 activator – activators of IFN-gamma induced STAT1 signaling. NIH 3T3 STAT1-luciferase reporter, luminescence; 100% = IFN-gamma alone, no compound. activation (% of control), % at 5.5 µM. 2.6% of 200,000 active. AID 932;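 active means activation above the screen-wide mean activation plus 3 SD, cut at about 130% in these data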;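 further: raw ratio to IFN-gamma control signal so 100% means no change and 0% no light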
FLuc act counter – affects firefly luciferase, flagging false hits in luciferase stimulation screens; 200,000 tested, under 10 active; P08659; ATPlite luciferase biochemical, luminescence, 10 min; 0 = ATP-free wells, 1 = DMSO control; AID 1027; activation factor at 10 µM;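 active means luciferase activation factor, scaled between plate controls, of at least 2 with compound at 10 µM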
Target sequence (P08659 whole entry, looked up): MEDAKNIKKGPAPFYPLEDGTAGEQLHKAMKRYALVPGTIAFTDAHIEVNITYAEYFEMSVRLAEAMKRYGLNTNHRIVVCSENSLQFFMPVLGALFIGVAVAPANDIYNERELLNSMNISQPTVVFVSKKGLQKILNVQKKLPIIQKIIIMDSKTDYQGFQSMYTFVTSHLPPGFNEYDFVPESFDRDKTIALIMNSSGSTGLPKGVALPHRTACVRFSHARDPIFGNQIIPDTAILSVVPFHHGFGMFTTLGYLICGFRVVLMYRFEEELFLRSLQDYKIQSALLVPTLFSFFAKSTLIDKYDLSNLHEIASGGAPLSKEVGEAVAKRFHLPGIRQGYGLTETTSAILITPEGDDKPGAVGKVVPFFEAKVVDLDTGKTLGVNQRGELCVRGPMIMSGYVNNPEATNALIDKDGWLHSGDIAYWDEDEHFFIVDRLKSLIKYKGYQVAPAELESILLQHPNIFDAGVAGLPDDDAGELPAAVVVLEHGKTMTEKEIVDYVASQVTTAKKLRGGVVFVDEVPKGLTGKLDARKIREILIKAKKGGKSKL
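Assay system: Luciferase/luciferin detection reagent, cell-free biochemical luciferase assay / Read-out: luciferase activation / Benchmarks: No-ATP low control, compound-free enzyme-plus-ATP high control / Medium: PBS buffer for ATP / Detection: luminescence measurement of luciferase light output / Schedule: 10 min at ambient temperature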
APP 5'UTR act – APP 5'UTR luciferase reporter activation. SH-SY5Y APP 5'UTR luciferase reporter, luminescence; zero percent = DMSO vehicle wells. activation, % at 2 µM. 1% of 190,000 active. AID 1276;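 active means activation above a set limit, based on mean plus 3 SD of controls, cut at about 140% in these data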
APP transl inh – APP translation inhibition. 0.82% of 190,000 active. SH-SY5Y APP 5'UTR-luciferase reporter, luminescence. inhibition, % at 2 µM. AID 1285;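 active means inhibition above a set limit, derived from the sample mean plus 3 SD, cut at about 45% in these data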
FLuc inhib CS – inhibits firefly luciferase, flagging false hits in luciferase inhibition screens | P08659 | ATPLite firefly luciferase biochemical luminescence, 10 min | inhibition, % at 10 µM | 1.5% of 200,000 active | AID 1006;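 active means inhibition above about 50% when tested at 10 µM, limit read from the data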
The depositor's hits bear a star; . = no result given. In the library only some 4.8% were active in any assay of this set; here they are far more common.

SMILES | NF-kB neuron act | STAT1 activator | FLuc act counter | APP 5'UTR act | APP transl inh | FLuc inhib CS
O=[N+]([O-])c1ccc(Sc2cccc3cccnc23)cc1 | 1.2 | 107 | 1 | 17 | -17 | 0
CCCC(=O)N=C1SC2CS(=O)(=O)CC2N1c1ccc(-c2nc3ccc(C)cc3s2)cc1 (stereo not given) | 1.4 | 131* | 0.8 | 125 | -125 | 21
Cc1cc(C(=O)NCCC2=CCCCC2)ccc1[N+](=O)[O-] | 3 | 133* | 1 | 57 | -57 | 2
CCOC(=O)N1CCN(c2ccc(Cl)cc2)CC1 | 1.5 | 98 | 1 | 3 | -3 | -3
O=C(O)c1cn(Cc2cccnc2)c(=O)c2ccccc12 | 0.98 | 91 | 1.1 | 9 | -9 | -5
CN(Cc1ccco1)C(=O)Cn1nc(-c2ccc(Cl)cc2)ccc1=O | 0.94 | 104 | 1 | -1 | 1 | -4
N=c1c(C(=O)NCc2ccccc2)cc2c(=O)n3ccccc3nc2n1Cc1ccco1 | 12* | 99 | 1.1 | 16 | -16 | -6
COc1ccc(/C=C/C(=O)c2ccoc2)cc1 | 1.8 | 103 | 0.6 | 4 | -4 | 45
O=C(N/N=C/c1cn(-c2ccccc2)nc1-c1ccc2c(c1)OCCO2)c1ccncc1 | 1.9 | 148* | 1 | 133 | -133 | -1
Cc1nnc(SCc2nnc(-c3cccs3)o2)s1 | 1.1 | 95 | 1 | 15 | -15 | -1
CCOc1ccc(NC(=O)Nc2cccs2)cc1 | 4.5* | 123 | 0.2 | . | . | 83*
CCOC(=O)c1[nH]c2ccc(OC)cc2c1NC(=O)c1nonc1C | 1 | 100 | 1 | -46 | 46* | -3
C=CCOc1ccc(C(=O)NC2CCCCC2)cc1 | 2.1 | 132* | 0.8 | 23 | -23 | 24
O=C(NC1=NCCS1)c1cc2ccccc2o1 | 4.8* | 96 | 0.1 | 127 | -127 | 86*
COc1ccc(/C=N/NC(=S)Nc2ccccc2)cc1COc1ccc(F)cc1 | 1.2 | 94 | 1 | 3 | -3 | 2
CCOc1ccccc1C1CC(=O)Nc2cc3c(cc21)OCO3 (stereo not given) | 2.2 | 96 | 1.1 | -90 | 90* | -7
Nc1ncn(CC(=O)c2ccccc2)n1 | 6.2* | 98 | 1.1 | 28 | -28 | -7
CCOC(=O)CS(=O)(=O)c1nc(-c2ccc(F)cc2)cc(C(F)(F)F)n1 | 1.4 | 67 | 1 | -61 | 61* | -4
CCc1ccc(-c2nc(C(N)=O)c3[nH]c(=O)n(-c4ccccc4OC)c3n2)cc1 | 1.2 | 112 | 1 | -95 | 95* | -4
COC(=O)c1ccc(NC(=O)Nc2ccc(OC)cc2)cc1 | 1.5 | 114 | 1 | 24 | -24 | 3
CCOc1ccc(NC(=O)Nc2cccnc2)cc1 | 1.6 | 106 | 0.2 | 47 | -47 | 77*
CCn1ncc(/C=C/C(=O)c2ccccc2)c1C | 2.1 | 133* | 0.2 | 198* | -198 | 82*
Cc1ccc(/C=C/c2nc3ccccc3[nH]2)o1 | 6.5* | 90 | 0.1 | 259* | -259 | 86*
O=C(/C=C\Nc1ccc2c(c1)OCO2)c1cccs1 | 6.3* | 40 | 0 | 178* | -178 | 96*
O=S(=O)(Cc1cc(-c2ccccc2)no1)c1ccccc1 | 1.6 | 129* | 0.9 | 34 | -34 | 11
SMILES | NF-kB neuron act | STAT1 activator | FLuc act counter | APP 5'UTR act | APP transl inh | FLuc inhib CS
Cc1cc(/C=C(\C#N)C(=O)NC2CC2)c(C)[nH]1 | 2.3 | 145* | 0.6 | 39 | -40 | 42
CCOc1ccc(C(=O)Nc2ncccc2Cl)cc1 | 2.5 | 129* | 0.8 | 43 | -42 | 21
COC(=O)c1ccc(NC(=O)C(=O)N2CCN(C(=S)Nc3cccc(OC)c3)CC2)cc1 | 1.1 | 94 | 1 | 1 | -2 | -2
CN1CCC(OC(=O)COc2ccc(F)cc2)CC1 | 1 | 100 | 1 | -5 | 5 | 4
O=C(Nc1ccc(Cl)cn1)c1ccc([N+](=O)[O-])o1 | 5.9* | 102 | 1.1 | -47 | 47* | -5
CSc1ccc(/C=N/Nc2cccc(C(=O)O)c2)cc1 | 18* | 41 | 0.4 | -8 | 8 | 57*
CN(C)CCCN(C(=O)c1cccs1)c1nc(-c2ccccc2)cs1 | 1.7 | 91 | 1.1 | 23 | -23 | -6
O=C(Nc1cccc(-c2cnc3ccccc3n2)c1)c1ccco1 | 0.64 | 126 | 0.9 | . | 10 | 6
O=C(NCc1ccccn1)C12CC3CC(CC(C3)C1)C2 | 1.1 | 100 | 1.1 | -7 | 7 | -6
Cc1ccc2ccc(C(Nc3ccccn3)c3ccccc3)c(O)c2n1 (stereo not given) | 1.3 | 98 | 1.1 | 0 | 0 | -6
Cc1cc(=O)[nH]c(SCC(=O)N2CCCc3ccccc32)n1 | 1.1 | 94 | 1 | -65 | 65* | -3
CCCSc1nsc(NC(=O)c2cccnc2OCC)n1 | 1.4 | 111 | 1 | -2 | 2 | 0
O=C(Nc1ccc(F)cc1)/C(Cl)=C/c1ccccc1 | 7.3* | 150* | 0.5 | 188* | -188 | 48
c1ccc(COc2ccc(OCCN3CCCC3)cc2)cc1 | 1.2 | 115 | 1 | 21 | -21 | 0
O=C(c1cc2ccccc2[nH]1)N1CCOCC1 | 1.2 | 98 | 1.1 | 17 | -17 | -8
CN(CCCC1CCCC1)C(=O)CCc1nnc(-c2ccccc2)o1 | 3.3 | 148* | 0.9 | 90 | -90 | 7
CCCCn1c(=O)n(CC(=O)Nc2ccc(OC)c(Cl)c2)c(=O)c2c1nc(CO)n2CCC | 0.88 | 95 | 1 | -1 | 1 | -2
COc1cc(/C=N/N2CCOCC2)ccc1OCc1ccccc1 | 1.8 | 117 | 1 | 64 | -64 | 1
CCOc1ccc(-c2nc(CSc3nncs3)cs2)cc1OC | 1.1 | 109 | 1 | 17 | -17 | -1
C/C(CC(=O)Nc1ccccn1)=N\NC(=O)C(=O)Nc1cccc(C)c1 | 1 | 97 | 1.1 | 5 | -5 | -7
COc1cc(C(=O)N/N=C(\c2ccccc2)c2ccccn2)cc(OC)c1OC | 0.67 | 97 | 1.1 | -82 | 82* | -6
CC(C)Sc1nc(N)nc(-c2cccs2)c1C#N | 2.8 | 134* | 0.9 | . | . | 5
O=C(NC1CCS(=O)(=O)C1)c1cccc(S(=O)(=O)N2CCCC2)c1 (stereo not given) | 1.3 | 100 | 1.1 | 6 | -6 | -6
O=C(Nc1nnc(-c2ccccc2)s1)c1ccc(F)cc1 | 1.5 | 122 | 1 | 82 | -82 | -2
c1ccc2c(c1)nnn2-c1ncnc2sccc12 | 2.1 | 134* | 0.8 | 16 | -16 | 15
Cc1cc(C)n2nc(SCC(=O)c3cc(C)n(CC4CCCO4)c3C)nc2n1 (stereo not given) | 1.5 | 79 | 0.9 | -30 | 30 | 6
